According to ChEMBL document CHEMBL4177526, “Discovery and structure activity relationship of the first potent cryptosporidium FIKK kinase inhibitor” (Bioorg Med Chem, 2017):

Experiments:
[1] = Inhibition of recombinant Cryptosporidium parvum FIKK using RRRAPSFYRK peptide as substrate by NADH coupled LDH-PK ATPase assay
[2] = Inhibition of Cryptosporidium parvum CDPK1 using PLARTLSVAGLPGKK peptide as substrate by NADH coupled LDH-PK ATPase assay
Procedure, shortened: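 NADH-coupled LDH-PK ATPase read-out with 1.2 nM recombinant CpCDPK1, 0.25 mM ATP, 0.1 mM Syntide 2.0 peptide and 2 mM CaCl2. Inhibitors were made as 10 mM DMSO stocks and tested in 2-fold serial dilutions. IC50 is the average of triplicate experiments.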

[3] = system: Cryptosporidium parvum; assay: Inhibition of recombinant Cryptosporidium parvum FIKK assessed as change in melting temperature at 50 uM by differential static light scattering method
[4] = system: Cryptosporidium parvum; assay: Antiparasitic activity against Cryptosporidium parvum Iowa oocysts infected in human HCT8 cells pretreated prior to infection measured after 48 hrs by fluorescein labeled Vicia villosa lectin/Hoechst 33258 staining based epifluorescence microscopic analysis; assay type: functional, organism-based
Procedure, shortened: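 HCT-8 cells grown in RPMI-1640 with 10% heat-inactivated FBS and penicillin. Three-fold compound dilutions in culture medium were added to confluent cells before about 5500 excysted C. parvum Iowa oocysts per well. After 48 h, cells were fixed with 4% paraformaldehyde and permeabilized. Vacuoles were stained with fluorescein-Vicia villosa lectin (1.33 µg/mL, 1 h, 37 °C) and nuclei with Hoechst 33258, then imaged by epifluorescence microscopy.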

[5] = Ratio of EC50 for antiparasitic activity against Cryptosporidium parvum Iowa oocysts infected in human HCT8 cells to IC50 for recombinant Cryptosporidium parvum FIKK; assay type: functional, cell-based
[6] = Ratio of EC50 for antiparasitic activity against Cryptosporidium parvum Iowa oocysts infected in human HCT8 cells to IC50 for Cryptosporidium parvum CDPK1; assay type: functional
[7] = system: Cryptosporidium parvum; assay: Antiparasitic activity against Cryptosporidium parvum isolate AUCP-1 sporozoites infected in human HCT8 cells treated for 24 hrs followed by compound washout and supplemented with fresh medium containing compound at 24 intervals; assay type: functional, organism-based; settings: isolate AUCP-1, HCT-8, 24 h
[8] = Cryptosporidium parvum, Iowa, HCT-8, read-out: EC50

For `COc1ccc(-c2nc(N)sc2-c2ccc3ncccc3n2)cc1`, the IC50 [1] was over 10000 nM, the IC50 [2] was 2600 nM and the ΔTm [3] was 0.4 °C.
In the case of `Cc1ccnc2ccc(-c3sc(N)nc3-c3ccc(F)c(Cl)c3)nc12`, the IC50 [1] is reported as over 10000 nM and the IC50 [2] is reported as 400 nM.
`Cc1ccc(-c2nc(N)sc2-c2ccc3ncccc3n2)cc1C` showed an IC50 [1] of 2900 nM, an IC50 [2] of 19 nM and a ΔTm [3] of 0.82 °C. For the same compound, the EC50 [4, 8] was 3900 nM, the Ratio [5] was 1.3 and the Ratio [6] was 204.
Work on `COc1cccc(-c2nc(N)sc2-c2ccc3ncccc3n2)c1` yielded an IC50 [1] of 180 nM and an IC50 [2] of 260 nM.
With `Nc1nc(-c2ccccc2)c(-c2ccc3ncccc3n2)s1` the IC50 [1] was 42 nM, the IC50 [2] was 190 nM and the ΔTm [3] was 4.2 °C.
`Cc1cc(-c2nc(N)sc2-c2ccc3ncccc3n2)ccc1F` gave an IC50 [1] of 140 nM and an IC50 [2] of 73 nM.
`Nc1nc(-c2cccc(C(F)(F)F)c2)c(-c2ccc3ncccc3n2)s1` gave an IC50 [1] of 1200 nM and an IC50 [2] of 350 nM.
Compound `Nc1nc(-c2ccc(Cl)c(Cl)c2)c(-c2ccc3ncccc3n2)s1` has an IC50 [1] of 750 nM and an IC50 [2] of over 10000 nM.
For `Nc1nc(-c2cc(Cl)cc(Cl)c2)c(-c2ccc3ncccc3n2)s1`, the IC50 [1] was over 10000 nM, the IC50 [2] was 3500 nM and the EC50 [4] was “Not Active”.
In the case of `CC(C)(C)n1nc(-c2cccc3ccccc23)c2c(N)ncnc21`, the EC50 [7] is reported as 2560 nM, the EC50 [4, 8] is reported as 4100 nM and the Ratio [6] is reported as 1.
